hIAP activ – human IAP activators, primary screen, biochemical, luminescence, uHTS. purified human IAP, CDP-Star luminescence, 30 min; stronger effect = higher value; 1 = vehicle-only enzyme, 0 = enzyme-free background. activation factor at 10 µM. 0.16% of 330,000 active. AID 2524, 2010;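 active means activation factor of the enzyme at least 2-fold when tested at 20 µM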
Target sequence (P09923 whole entry, looked up): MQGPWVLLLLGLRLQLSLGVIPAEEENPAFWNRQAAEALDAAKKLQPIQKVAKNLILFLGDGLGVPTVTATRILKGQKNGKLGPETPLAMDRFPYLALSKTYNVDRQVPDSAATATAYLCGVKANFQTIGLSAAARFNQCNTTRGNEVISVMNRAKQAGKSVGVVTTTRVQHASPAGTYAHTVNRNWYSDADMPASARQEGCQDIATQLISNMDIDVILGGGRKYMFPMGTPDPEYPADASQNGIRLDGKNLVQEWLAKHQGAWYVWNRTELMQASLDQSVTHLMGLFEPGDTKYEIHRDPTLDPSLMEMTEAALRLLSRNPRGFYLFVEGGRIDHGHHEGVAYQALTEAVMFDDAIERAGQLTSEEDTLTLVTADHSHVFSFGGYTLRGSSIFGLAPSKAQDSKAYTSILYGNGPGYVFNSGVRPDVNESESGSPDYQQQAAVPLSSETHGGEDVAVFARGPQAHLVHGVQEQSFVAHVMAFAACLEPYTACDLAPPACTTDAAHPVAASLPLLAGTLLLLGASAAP
hIAP inh – human IAP inhibitors, primary screen, biochemical, luminescence, uHTS | Intestinal-type alkaline phosphatase (Homo sapiens), P09923 | purified IAP, CDP-Star luminescence, 30 min | inhibition, % at 10 µM | 0.12% of 330,000 active | AID 2544, 2010;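 active means inhibition reaching a set limit with compound at 10 µM in the primary screen, cut at about 35% in these data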;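 further: plate controls were DMSO wells with enzyme for no effect and no-enzyme buffer wells for full effect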
mIAP block – inhibitors of mouse IAP, primary screen, biochemical, luminescence, uHTS; intestinal alkaline phosphatase [Mus musculus]; purified mouse IAP, CDP-Star luminescence, 30 min; inhibition, % at 10 µM; 0.2% of 330,000 active; AID 2806, 2010;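 active means inhibition of at least 40% at 10 µM in the primary screen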;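 further: plate controls were DMSO with enzyme for no effect and no enzyme wells for full effect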
mIAP act – activators of mouse IAP, primary screen, biochemical, luminescence, uHTS; AID 2805, 2010; muIAP, CDP-Star luminescence, 30 min; stronger effect = higher value; 1 = vehicle-only enzyme signal, 0 = enzyme-free wells; activation factor at 10 µM; intestinal alkaline phosphatase [Mus musculus]; 0.24% of 330,000 active;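 active means activation factor of at least 2 at 20 µM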
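Assay system: mouse IAP enzyme; Reagent: CDP-Star chemiluminescent phosphatase substrate; Compound: DMSO-dissolved test compounds; Incubation: 30 min, room temperature; Technique: luminescence from enzymatic CDP-Star hydrolysis; Controls: DMSO-only wells and no-enzyme negative control.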
bIAP inh – bovine intestinal alkaline phosphatase inhibitors, primary screen, selectivity assay for TNAP inhibitor project, biochemical, bovine IAP, CDP-star luminescence. 190,000 tested, under 10 active. inhibition, % at 20 µM. AID 1019, 2008. purified bovine IAP, 30 min. alkaline phosphatase, intestinal [Bos taurus];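 active means over 50% inhibition of intestinal alkaline phosphatase at 20 µM in the single-dose screen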
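test system = bovine IAP enzyme | medium = DEA buffer 100 mM, pH 9.8, with MgCl2 1.0 mM, ZnCl2 0.02 mM | detection = luminescence | dosing = single compound dose of 20 µM, 2% DMSO final | incubation = 30 min reaction at room temperature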
bIAP activator – bovine intestinal alkaline phosphatase activators, primary screen, biochemical, bovine IAP, CDP-star luminescence | 0.17% of 200,000 active | AID 1016, 2008 | purified bovine IAP, 30 min; stronger effect = higher value; fold of DMSO-control signal, blank-subtracted | activation factor at 20 µM | alkaline phosphatase, intestinal [Bos taurus];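 active means activation factor of 2 or more at 20 µM, a signal rise over negative controls twice the positive control's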
hIAP act conf – human IAP activators, confirmation, biochemical, luminescence, single concentration, uHTS hits. shares compounds with hIAP activ. purified IAP, CDP-Star luminescence, 30 min; stronger effect = lower value. activation (%Activity, negative = activation), % at 8.3 µM. 10% of 880 active. AID 434926, 2010;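 active means at least twofold enzyme activation in any of six single-dose repeats, which the averaged readout prints as negative percent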
The depositor's hits bear a star; x = no result given. Shown are actives, neighbours in structure and some others; about 0.79% of the full set was active somewhere.

SMILES | hIAP activ | hIAP inh | mIAP block | mIAP act | bIAP inh | bIAP activator | hIAP act conf
O=C(CN1C(=O)c2ccc([N+](=O)[O-])cc2C1=O)Nc1cc(S(=O)(=O)N2CCOCC2)ccc1Cl | 1.1 | -10 | 0 | 1 | x | x | x
CC1=C(C(=O)OCCc2ccccc2)C(c2ccsc2)NC(=O)N1C (configuration not stated) | 1 | -2 | 3 | 0.97 | 3 | 1 | x
Cc1cccn2c(=O)c3cc(C(=O)NC4CCCC4)c(=N)n(C4CCCCC4)c3nc12 | 0.64 | 36* | -8 | 1.1 | x | x | -122*
CC(=O)NNc1ncnc2c1cnn2-c1ccc(C)c(C)c1 | 2.5* | -148 | 14 | 0.85 | -49 | 1.5 | -78
COc1ccc(OC)c(NC(=O)c2cc(-c3cc(C)c(C)cc3O)n[nH]2)c1 | 2.2* | -117 | -1 | 1 | x | x | 6
O=S(=O)(Nc1ccc(-n2cnnn2)cc1)c1cccc(Cl)c1 | 1 | -2 | 4 | 0.95 | x | x | x
Cc1ccc2ncccc2c1 | 1.1 | -9 | -10 | 1.1 | x | x | x
CN(C)c1ccc(N=Nc2ccccc2Br)cc1 | 0.58 | 42* | 18 | 0.81 | x | x | -104*
CN(Cc1ccccc1)C(=O)c1[nH]cnc1C(=O)Nc1nccs1 | 2.5* | -145 | 0 | 1 | x | x | -141*
O=C(/C=C/c1ccccc1O)c1ccco1 | 0.58 | 42* | 22 | 0.78 | x | x | -104*
O=C(NNc1ncnc2c1cnn2-c1ccc(F)cc1)c1ccco1 | 2.6* | -163 | 1 | 0.99 | x | x | -47*
Cc1c(C(C)NC(=O)Nc2ccc(F)cc2F)cnn1C (configuration not stated) | 2.1* | -110 | -5 | 1.1 | -13 | 1.1 | -47
CCOC(=O)c1sc(NC(=O)Nc2ccccc2)cc1C | 1.2 | -18 | -71 | 1.7 | -22 | 1.2 | x
CNC(=O)Nc1cccc(C(F)(F)F)c1 | 0.94 | 6 | 9 | 0.91 | 6 | 0.9 | x
Cc1cc([N+](=O)[O-])nn1CC(=O)Nc1ccc(F)cc1 | 0.99 | 1 | -1 | 1 | 0 | 1 | x
Cc1ccc(NC(=S)NNC(=O)c2ccccc2O)c(C)c1 | 2.3* | -125 | 15 | 0.85 | -52 | 1.5 | -35
COc1cccc(/C=N/NC(=O)CNC(=O)c2ccncc2)c1O | 2.2* | -116 | 5 | 0.95 | x | x | -42
Oc1cccc(/C=N/N=C/c2cccc(O)c2O)c1O | 2* | -101 | 36 | 0.64 | x | x | -57
N#CC1(NC(=O)CN2C(=O)NC3(CCCCCC3)C2=O)CCCCC1 | 0.84 | 16 | 3 | 0.97 | x | x | x
CC(C)NC(=O)NC(=O)COC(=O)/C=C/c1ccccc1[N+](=O)[O-] | 0.95 | 5 | 0 | 1 | -14 | 1.1 | x
COc1ccc(NC(=O)CCCN2C(=O)C(c3ccccc3)Oc3cccnc32)c(OC)c1 (configuration not stated) | 1.1 | -8 | -5 | 1 | x | x | x
CCOc1cccc(/C=N/NC(=O)c2cc(C3CC3)[nH]n2)c1O | 2.5* | -147 | 9 | 0.91 | x | x | -12
COc1cc(OC)cc(C(=O)NNC(=O)c2nn(C)c(=O)c3ccccc23)c1 | 2.1* | -106 | -4 | 1 | x | x | 23
COc1cc2nc(CN(C)Cc3ccc(OC)c(OC)c3OC)[nH]c(=O)c2cc1OC | 1.3 | -32 | -2 | 1 | -18 | 1.2 | x
COC(=O)c1ccc(C(=O)NC2CCCc3c2cnn3-c2cc(F)cc(F)c2)nc1 (configuration not stated) | 1.2 | -21 | 12 | 0.88 | x | x | x
O=C(NNC(=O)c1n[nH]c(=O)c2ccccc12)c1ccc(Br)cc1 | 2.1* | -113 | 15 | 0.85 | x | x | -12
CC(=O)NN1C(=O)/C(=C\c2ccc(O)cc2)SC1=S | 0.68 | 32 | 28 | 0.72 | x | 0.5 | x

From PubChem BioAssay
